Columns and labels:
[1] = tested on: Leishmania donovani; assay: Antileishmanial activity against Leishmania donovani MHOM/IN/80/Dd8 promastigotes harboring luciferase reporter gene infected in mouse J774 cells assessed as inhibition of amastigote growth incubated for 72 hrs by Steady-Glo luminescence assay; assay type: functional, organism-based
Method in brief: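 J774A.1 mouse macrophages (2 × 10^5 per well, RPMI-1640 + 10% FCS, 37 °C CO2) infected after 24 h with stationary-phase luciferase-transgenic promastigotes at 1:10 macrophage:parasite; compounds in complete medium for 72 h at 37 °C. Medium swapped for PBS, Steady-Glo added, luminescence read; % inhibition vs untreated control RLU. IC50 by Probit log dose/response regression, three independent experiments.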

[2] = tested on: Leishmania donovani; assay: Antileishmanial activity against late log phase promastigote stage of Leishmania donovani MHOM/IN/80/Dd8 harboring luciferase reporter gene incubated for 72 hrs by Steady-Glo luminescence assay; assay type: functional, organism-based
Method in brief: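 Luciferase-transfected promastigotes kept at 25 ± 1 °C in medium 199 + 10% heat-inactivated FCS + G418 (20 μg ml–1). Late-log cells (5 × 10^5 per well) grown 72 h with graded compound concentrations from DMSO, DMSO dilution controls. Aliquot mixed 1:1 with Steady-Glo, luminescence (RLU) read; % inhibition vs control. IC50 by Probit regression, three independent experiments.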

[3] = Selectivity index, ratio of CC50 for mouse J774.A1 cells to IC50 for amastigote form of Leishmania donovani MHOM/IN/80/Dd8; assay type: toxicity; conditions: read-out: Ratio CC50/IC50
Method in brief: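 Macrophages infected at a 1:10 ratio with stationary promastigotes, then treated 72 h at 37 °C; luminescence read with Steady-Glo. IC50 values from probit analysis.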

[4] = Cytotoxicity against mouse J774A1 cells assessed as reduction in cell viability incubated for 48 hrs by MTT assay; assay type: cell-based, J774.A1
Method in brief: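 J774A.1 macrophages, 0.2 × 10^6 per well, incubated overnight at 37 °C in 5% CO2, then exposed to compounds in DMSO for 48 h, with DMSO dilutions as controls. Viability read by MTT formazan at 600 nm. CC50 = 50% viability reduction versus medium-only cells, from probit regression; three independent experiments.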

[5] = Leishmania donovani, MHOM/IN/80/Dd8, 72 h, read-out: IC50
[6] = Leishmania donovani, MHOM/IN/80/Dd8, J774, 72 h, read-out: IC50

Structure (SMILES)	IC50 [1]	IC50 [2, 5] [nM]	selectivity ratio [3]	IC50 [1, 6] [µM]	CC50 at 48 h [4] [µM]	IC50 [2]
COC(=O)c1c([N+](=O)[O-])noc1-c1ccc(Cl)cc1	Not Active	1790	–	–	–	–
COC(=O)c1c([N+](=O)[O-])noc1-c1cc(-c2ccccc2Cl)n(-c2ccccc2)n1	–	760	3.76	21.2	79.9	–
O=C(O)c1c([N+](=O)[O-])noc1-c1ccc([N+](=O)[O-])cc1	Not Active	19000	–	–	–	–
COc1ccc(CNC(=O)c2c([N+](=O)[O-])noc2-c2ccc(Cl)cc2)cc1OC	–	3050	33	3.22	106	–
COC(=O)c1c(NCc2ccc(F)cc2)noc1-c1ccc([N+](=O)[O-])cc1	Not Active	–	–	–	–	Not Active
O=C(NCc1ccccc1)c1c([N+](=O)[O-])noc1-c1ccc([N+](=O)[O-])cc1	Not Active	–	–	–	–	Not Active
COC(=O)c1c(NCc2ccc(OC)cc2)noc1-c1cc2c(cc1[N+](=O)[O-])OCO2	Not Active	–	–	–	–	Not Active
O=C(c1c([N+](=O)[O-])noc1-c1ccc(Cl)cc1)N1CCOCC1	Not Active	–	–	–	–	Not Active
COC(=O)c1c(NCc2ccc(OC)c(OC)c2)noc1-c1ccc([N+](=O)[O-])cc1	Not Active	–	–	–	–	Not Active
COc1cccc(CNC(=O)c2c([N+](=O)[O-])noc2-c2ccc(Cl)cc2Cl)c1	–	3020	5.41	11.3	61.1	–
COC(=O)c1c([N+](=O)[O-])noc1-c1ccc(Cl)c(Cl)c1	Not Active	1110	–	–	–	–
COC(=O)c1c(NCCNc2ccnc3cc(Cl)ccc23)noc1-c1ccccc1[N+](=O)[O-]	–	3450	3.94	18.7	73.6	–
COC(=O)c1c(NCCCCNc2ccnc3cc(Cl)ccc23)noc1-c1ccc(Cl)cc1Cl	–	5930	3.39	27.6	93.5	–
CC(C)CCNC(=O)c1c([N+](=O)[O-])noc1-c1ccc([N+](=O)[O-])cc1	–	3010	3.85	17.4	67	–
O=C(NCc1cccc(Br)c1)c1c([N+](=O)[O-])noc1-c1ccc(Cl)cc1	Not Active	–	–	–	–	Not Active
COc1cccc(CNC(=O)c2c([N+](=O)[O-])noc2-c2ccc(Cl)cc2)c1	–	2790	20	3.43	68.5	–
O=C(NCc1ccc(F)cc1)c1c([N+](=O)[O-])noc1-c1ccc([N+](=O)[O-])cc1	Not Active	–	–	–	–	Not Active
O=C(NCCN1CCOCC1)c1c([N+](=O)[O-])noc1-c1ccc(Cl)cc1	Not Active	–	–	–	–	Not Active
COC(=O)c1c(NCc2ccc(C(C)(C)C)cc2)noc1-c1ccc(Cl)cc1Cl	–	> 50000	–	> 50	–	–
COc1ccc(CNC(=O)c2c([N+](=O)[O-])noc2-c2ccc(Cl)cc2Cl)cc1OC	–	5240	41.9	1.95	81.8	–
O=C(Nc1ccccc1)c1c([N+](=O)[O-])noc1-c1ccc([N+](=O)[O-])cc1	Not Active	–	–	–	–	Not Active
COC(=O)c1c(NCc2ccc(C(C)(C)C)cc2)noc1-c1ccc([N+](=O)[O-])cc1	–	49700	9.69	8.16	81.4	–
CC(C)CCNC(=O)c1c([N+](=O)[O-])noc1-c1ccc(Cl)cc1	Not Active	–	–	–	–	Not Active
CCN(CC)CCNc1noc(-c2ccc(Cl)cc2Cl)c1C(=O)OC	Not Active	–	–	–	–	Not Active
COc1cccc(CNC(=O)c2c([N+](=O)[O-])noc2-c2ccc([N+](=O)[O-])cc2)c1	Not Active	–	–	–	–	Not Active

Structure (SMILES)	IC50 [1]	IC50 [2, 5] [nM]	selectivity ratio [3]	IC50 [1, 6] [µM]	CC50 at 48 h [4] [µM]	IC50 [2]
COC(=O)c1c([N+](=O)[O-])noc1-c1ccc(F)cc1	Not Active	2100	–	–	–	–
COC(=O)c1c(NCc2ccc(OC)c(OC)c2)noc1-c1cc2c(cc1[N+](=O)[O-])OCO2	Not Active	–	–	–	–	Not Active
COC(=O)c1c([N+](=O)[O-])noc1-c1ccc(C(F)(F)F)cc1	Not Active	660	–	–	–	–
COC(=O)c1c([N+](=O)[O-])noc1-c1ccccc1	Not Active	2170	–	–	–	–
COC(=O)c1c([N+](=O)[O-])noc1-c1cccc([N+](=O)[O-])c1	Not Active	2490	–	–	–	–
CCCNC(=O)c1c([N+](=O)[O-])noc1-c1ccc(Cl)cc1	Not Active	–	–	–	–	Not Active
COC(=O)c1c(NCCCNc2ccnc3cc(Cl)ccc23)noc1-c1ccccc1F	Not Active	16800	–	–	–	–
O=C(NCc1ccccc1)c1c([N+](=O)[O-])noc1-c1ccc(Cl)cc1	Not Active	–	–	–	–	Not Active
COC(=O)c1c(NCc2ccc(OC)cc2)noc1-c1ccc([N+](=O)[O-])cc1	Not Active	–	–	–	–	Not Active
COC(=O)c1c(NCc2ccccc2)noc1-c1cc2c(cc1[N+](=O)[O-])OCO2	Not Active	> 50000	–	–	–	–
O=C(NCc1cccc(Cl)c1Cl)c1c([N+](=O)[O-])noc1-c1ccc([N+](=O)[O-])cc1	Not Active	–	–	–	–	Not Active
COc1ccc(CNC(=O)c2c([N+](=O)[O-])noc2-c2ccc([N+](=O)[O-])cc2)cc1OC	Nd(Toxic)	1300	–	–	–	–
O=C(O)c1c([N+](=O)[O-])noc1-c1cc2c(cc1[N+](=O)[O-])OCO2	Not Active	–	–	–	–	Not Active
COC(=O)c1c([N+](=O)[O-])noc1-c1ccc([N+](=O)[O-])cc1	Not Active	670	–	–	–	–
CCN(CC)CCNc1noc(-c2cc3c(cc2[N+](=O)[O-])OCO3)c1C(=O)OC	Not Active	–	–	–	–	Not Active
O=C(NCc1ccccc1)c1c([N+](=O)[O-])noc1-c1ccc(Cl)cc1Cl	Nd(Toxic)	1320	–	–	–	–
COC(=O)c1c(NCc2ccc(OC)cc2OC)noc1-c1cc2c(cc1[N+](=O)[O-])OCO2	Not Active	–	–	–	–	Not Active
COC(=O)c1c([N+](=O)[O-])noc1-c1cccc(-c2cccs2)c1	Not Active	38400	–	–	–	–
O=C(NCc1cccc(Br)c1)c1c([N+](=O)[O-])noc1-c1ccc([N+](=O)[O-])cc1	Not Active	–	–	–	–	Not Active
COC(=O)c1c(NCc2cccc(OC)c2)noc1-c1cc2c(cc1[N+](=O)[O-])OCO2	Not Active	–	–	–	–	Not Active
COC(=O)c1c(NCCCNc2ccnc3cc(Cl)ccc23)noc1-c1ccccc1[N+](=O)[O-]	Not Active	1980	–	–	–	–
COC(=O)c1c(NCc2cccc(OC)c2)noc1-c1ccc([N+](=O)[O-])cc1	Not Active	–	–	–	–	Not Active
COC(=O)c1c([N+](=O)[O-])noc1-c1ccccc1[N+](=O)[O-]	Not Active	4010	–	–	–	–
COC(=O)c1c(NCc2ccc(OC)cc2OC)noc1-c1ccc([N+](=O)[O-])cc1	Not Active	–	–	–	–	Not Active

From ChEMBL document CHEMBL4699419, “Antileishmanial assessment of isoxazole derivatives against L. donovani” (RSC Med Chem, 2020)
